Biological target: T1, sPBP 6 (Escherichia coli, UniProt P08506)
T1 sequence (P08506 28-388 limits assumed): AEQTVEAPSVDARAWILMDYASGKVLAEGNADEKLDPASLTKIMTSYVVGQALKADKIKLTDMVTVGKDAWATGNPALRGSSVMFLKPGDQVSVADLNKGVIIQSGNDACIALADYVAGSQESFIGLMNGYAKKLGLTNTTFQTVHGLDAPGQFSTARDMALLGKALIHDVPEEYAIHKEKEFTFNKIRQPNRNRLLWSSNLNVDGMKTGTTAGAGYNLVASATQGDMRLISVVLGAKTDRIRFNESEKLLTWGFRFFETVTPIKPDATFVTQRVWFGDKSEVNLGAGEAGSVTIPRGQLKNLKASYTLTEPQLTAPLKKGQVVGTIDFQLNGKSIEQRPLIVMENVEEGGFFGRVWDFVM
Test: acylation rate, fluorescent labelling, SDS-PAGE densitometry
Assay type: binding
Settings: covalent; labelled compound; active-site serine acylation; 25-100 μM, 30-120 s
How it was run: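 Enzyme (250 μg) was incubated with BOCILLIN FL at 25, 50 or 100 μM for 30–120 s, then run on 12% SDS-PAGE and fluorescence-scanned (488/526 nm). Pseudo-first-order ka came from bound density relative to saturation, and k2/K from the slope of ka versus concentration.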

SMILES: Cc1cc(C)n2c1C=C1C=CC(CCC(=O)Nc3ccc(OCC(=O)N[C@@H]4C(=O)N5[C@@H]4SC(C)(C)[C@@H]5C(=O)[O-])cc3)=[N+]1[B-]2(F)F.[Na+] [BOCILLIN FL]
- k2/K / M^-1 s^-1: 1900 ± 65.5 M⁻¹ s⁻¹
